We go through twelve compounds from ChEMBL document CHEMBL1141679, “Design, synthesis, biochemical, and biological evaluation of nitrogen-containing trifluoro structural modifications of combretastatin A-4” (Bioorg Med Chem Lett, 2008).

As a reminder, the GI50 is the concentration that inhibits growth by half. A high value points to less potent growth inhibition. The IC50 is the midpoint of a concentration-inhibition curve.

In brackets after ≈: the same amount, converted by molar mass.

For one assay, the system named is NCI-H460. Put plainly: Cytotoxicity against human NCI-H460 cells after 48 hrs by SRB assay. The conditions noted are these: NCI-H460, 48 h. The assay is classed as functional. The gist of the method:
(§1)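 Cells were seeded in culture medium with 5% fetal bovine serum and incubated 24 h, then serial dilutions of compound were added. After 48 h, cells were fixed with trichloroacetic acid and stained with sulforhodamine B, and optical density was read on a plate reader. GI50 is the concentration giving a 50% reduction in net protein increase, calculated from optical density.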

A further assay has as its system DU-145. Put plainly: Cytotoxicity against human DU145 cells after 48 hrs by SRB assay. The assay is classed as functional. The conditions noted are these: DU-145, 48 h. In outline:
as §1

Assay [1] is described as follows: Inhibition of calf brain tubulin polymerization. Details: species or system Bos taurus. The gist of the method:
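Tubulin was purified from calf brain. Assembly was followed by turbidity at 350 nm. IC50 was obtained by nonlinear regression of the data.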

Take `COc1ccc(/C=C\c2cc(F)c(F)c(F)c2)c(N)c1`: the GI50 in the assay with NCI-H460 is more than 5 µg/mL; in the assay on DU-145, 4.3 µg/mL (≈ 15.4 µM).

Turning to `COc1ccc(/C=C\c2cc(F)c(F)c(F)c2)cc1O`, the figures for the GI50 in the assay with NCI-H460 and in the assay on DU-145 were 0.2 µg/mL (≈ 0.714 µM) and 0.04 µg/mL (≈ 0.143 µM), respectively. Besides, the IC50 in assay [1] turned out to be 4500 nM.

As for `COc1ccc(/C=C\c2cc(F)c(F)c(F)c2)cc1[N+](=O)[O-]`, the GI50 in the assay on NCI-H460 and in the assay on DU-145 was more than 5 µg/mL each time. Besides, the IC50 in assay [1] was more than 40000 nM.

Consider `COc1ccc(/C=C/c2cc(F)c(F)c(F)c2)c([N+](=O)[O-])c1`, for which the GI50 in the assay with NCI-H460 and in the assay on DU-145 was more than 5 µg/mL throughout.

As to `COc1ccc(/C=C\c2cc(OC)c(OC)c(OC)c2)cc1O` [COMBRETASTATIN A4], the 50% growth inhibitory concentration (GI50) came to 0.0006 µg/mL (≈ 0.0019 µM) with NCI-H460 and 0.0008 µg/mL (≈ 0.00253 µM) with DU-145.

Turning to `COc1ccc(/C=C/c2cc(F)c(F)c(F)c2)cc1[N+](=O)[O-]`, the 50% growth inhibitory concentration (GI50) with NCI-H460 and in the assay with DU-145 was more than 5 µg/mL each time. The IC50 in assay [1] is more than 40000 nM.

Regarding `COc1ccc(/C=C\c2cc(F)c(F)c(F)c2)c([N+](=O)[O-])c1`, the GI50 in the assay on NCI-H460 and with DU-145 was more than 5 µg/mL in each case.

Consider `COc1ccc(/C=C/c2cc(F)c(F)c(F)c2)c(N)c1`, for which the GI50 in the assay on NCI-H460 and in the assay with DU-145 was more than 5 µg/mL in each case.

For `COc1ccc(/C=C\c2cc(OC)c(OC)c(OC)c2)cc1N`, the GI50 in the assay with NCI-H460 amounted to 0.00068 µg/mL (≈ 0.00216 µM); in the assay with DU-145, 0.00096 µg/mL (≈ 0.00304 µM). The compound also yielded an IC50 in assay [1] of 2600 nM.

Consider `COc1ccc(/C=C/c2cc(F)c(F)c(F)c2)cc1N`, for which the GI50 in the assay with NCI-H460 and in the assay on DU-145 was more than 5 µg/mL throughout. Further, the IC50 in assay [1] is more than 40000 nM.

In the case of `COc1ccc(/C=C\c2cc(OC)c(OC)c(OC)c2)c(N)c1`, the GI50 in the assay on NCI-H460 is 0.0012 µg/mL (≈ 0.00381 µM); in the assay with DU-145 it was 0.0016 µg/mL (≈ 0.00507 µM). Besides, in assay [1], the IC50 stood at 1400 nM.

Consider `COc1ccc(/C=C\c2cc(F)c(F)c(F)c2)cc1N`, for which the concentration for 50% growth inhibition (GI50) came out at 0.11 µg/mL (≈ 0.394 µM) in the assay on NCI-H460 and 0.072 µg/mL (≈ 0.258 µM) in the assay with DU-145. 2900 nM corresponded to half-maximal inhibition in assay [1] (IC50).
